Screens from PubChem.
Many of the other results were omitted from the sample, so hits are more common in it than they were.
HCT116 PTEN-null: growth suppressors of cells with PTEN tumor suppressor deletion; viability, % at 10 µM; hit rate 1.2% among 140,000; HCT116 PTEN-null viability, CellTiter-Glo, 60 h; stronger effect = lower value;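 active means viability at or below a set limit, 4 SD under the median of all tested compounds, cut at about 3.7% in these data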;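 further: PTEN knockout HCT116 line with beta catenin targeted HCT116 as companion control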
H69AR inhibit: blocks growth of human H69AR lung tumor cells. viability, % at 10 µM. hit rate 6% among 85,000. H69AR lung tumor viability, ATP luminescence, 72 h; stronger effect = lower value;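 active means viability at or below 40%; inactive means viability above 40%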;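 further: multidrug resistant small cell line overexpressing MRP-1 efflux transporter; 100% = mean luminescence of untreated control wells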
Fibroblast inh: blocks proliferation of human lung fibroblasts; LL 47 human lung fibroblast viability, ATP luminescence; stronger effect = lower value; hit rate 1.1% among 85,000; viability, % at 10 µM; AID 719;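 active means viability at or below 50% in the single dose screen; inactive means viability above 50%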;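 further: compound exposure lasted 72 h before the ATP readout; 100% = median luminescence of untreated cell-only wells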
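Material: human LL 47 lung fibroblast cells; quantity: 1,150 cells/well; medium: IMEM plus 15% FBS; doses: 0.1% DMSO in all compound wells; timing: overnight attachment after seeding, then 72 h compound exposure at 37 °C; detection: CellTiter-Glo luminescence; measure: % viability of median cell-only signal; controls: cell-only wells, no compound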
bCat KO growth: beta-catenin-lacking colon tumor cell growth suppression; HCT116 beta-catenin knockout viability, CellTiter-Glo, 60 h; stronger effect = lower value; viability, % at 10 µM; hit rate 1.5% among 140,000;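 active means viability at or under a set limit, the compound median less 4 SD, cut at about 6% in these data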;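 further: 0% = Hyamine 1622 control at 20 µM and 100% = untreated cell control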
HUVEC prolif 384: human endothelial cell proliferation inhibition | HUVEC proliferation, CellTiter-Glo luminescence, 72 h; stronger effect = lower value | viability, % at 10 µM (by protocol) | hit rate 1.1% among 86,000 | AID 648;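 active means viability at or below 30%; inactive means viability above 30%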;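 further: 100% = median luminescence of DMSO-only cell control wells on each plate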
Starred values were filed as active, the others as inactive.

COc1ccc2[nH]c(=O)c(CN(Cc3ccco3)Cc3nnnn3Cc3ccccc3)cc2c1 was read as HCT116 PTEN-null 94.8, Fibroblast inh 93.2, bCat KO growth 89.4 and HUVEC prolif 384 97.8.
Cc1nn(CC(=O)NCCN2CCOCC2)c(C)c1[N+](=O)[O-] was read as HCT116 PTEN-null 83.4 and bCat KO growth 85.5.
Screening O=C(N/N=C/c1ccc2c(c1)OCO2)c1sc2cc(Cl)ccc2c1Cl returned HCT116 PTEN-null 2.1* and bCat KO growth 6.4.
Screening Oc1c(Cl)cc(Cl)cc1Sc1cc(Cl)cc(Cl)c1O returned HCT116 PTEN-null 4.3, H69AR inhibit 13.8*, Fibroblast inh 84.2, bCat KO growth 4.0* and HUVEC prolif 384 32.7.
COc1ccc(C(C[N+](=O)[O-])c2c(-c3ccccc3)cc3ccccn23)cc1 (stereo not drawn) was read as HCT116 PTEN-null 1.9*, H69AR inhibit 11.9*, Fibroblast inh 43.4*, bCat KO growth 3.3* and HUVEC prolif 384 60.6.
For O=C(Nc1nc2ccccc2s1)c1cc2c(s1)-c1ccccc1OC2 the results were HCT116 PTEN-null 48.3, H69AR inhibit 17.7*, Fibroblast inh 30.4*, bCat KO growth 61.4 and HUVEC prolif 384 44.8.
Screening Cc1nn(Cc2ccc(Cl)cc2)c(C)c1NC(=O)CSc1nc2c(c(C(F)(F)F)n1)CCc1ccccc1-2 returned HCT116 PTEN-null 3.5* and bCat KO growth 14.9.
COc1ccc(C2c3c(oc4ccccc4c3=O)C(=O)N2c2ccccn2)cc1OC (stereo not drawn) was read as H69AR inhibit 25.9*, Fibroblast inh 92.4 and HUVEC prolif 384 91.6.
`COc1ccccc1NC(=S)N(Cc1ccco1)Cc1cc2cccc(C)c2[nH]c1=O` gave HCT116 PTEN-null 73.0 and bCat KO growth 89.5.
For O=C(Nc1nnc(-c2ccc3c(c2)OCCO3)o1)c1ccc(Cc2ccccc2)cc1 the results were HCT116 PTEN-null 18.9, H69AR inhibit 37.0*, Fibroblast inh 89.0, bCat KO growth 17.9 and HUVEC prolif 384 9.6*.
Cc1cc(C)nc(SCC(=O)OCN2C(=O)c3ccccc3C2=O)n1 was read as HCT116 PTEN-null 103.6, H69AR inhibit 86.2, Fibroblast inh 96.4, bCat KO growth 103.7 and HUVEC prolif 384 101.0.
Screening CCOC(=O)N1CCC(NC(=O)c2cc3c(-c4cccc(OC)c4)nn(C)c3s2)CC1 returned HCT116 PTEN-null 75.4, H69AR inhibit 10.5*, Fibroblast inh 93.4, bCat KO growth 82.2 and HUVEC prolif 384 74.9.
c1ccc(Nc2cccc(Nc3ccccc3)c2)cc1 was read as HCT116 PTEN-null 77.1 and bCat KO growth 80.9.
`COc1ccc(NC(=O)C(F)(F)F)cc1OC` gave HCT116 PTEN-null 95.8, H69AR inhibit 76.7, Fibroblast inh 100.7, bCat KO growth 91.0 and HUVEC prolif 384 101.9.
Screening CCC(C(=O)NC1CCCC1)N(C(=O)Cn1nnc(-c2ccc(C)o2)n1)c1cnc2ccccc2c1 (stereo not drawn) returned HCT116 PTEN-null 61.5, H69AR inhibit 5.0*, Fibroblast inh 86.1, bCat KO growth 14.1 and HUVEC prolif 384 96.8.
For COc1ccccc1CNc1n[nH]c(NCc2ccccc2OC)n1 the results were HCT116 PTEN-null 96.8, H69AR inhibit 95.2, Fibroblast inh 102.1, bCat KO growth 97.6 and HUVEC prolif 384 99.4.
For Cc1ccc(S(=O)(=O)N2CCN(S(=O)(=O)c3ccc4c(c3)OCCO4)CC2)cc1 the results were HCT116 PTEN-null 88.9, H69AR inhibit 77.4, Fibroblast inh 94.4, bCat KO growth 81.0 and HUVEC prolif 384 89.4.
For CC(=O)NC(Cc1c[nH]c2ccccc12)C(=O)N1CCc2ccccc2C1 (stereo not drawn) the results were HCT116 PTEN-null 105.2, H69AR inhibit 93.2, Fibroblast inh 99.7, bCat KO growth 97.1 and HUVEC prolif 384 92.0.
COc1ccc(C(=O)N2CCN(c3ccc(C)c(C)c3)CC2)cc1OC was read as HCT116 PTEN-null 92.9, H69AR inhibit 97.1, Fibroblast inh 110.4, bCat KO growth 95.3 and HUVEC prolif 384 103.8.
Cc1ccc(S(=O)(=O)c2cc3c(=O)n4cccc(C)c4nc3n(CC3CCCO3)c2=N)cc1 (stereo not drawn) was read as H69AR inhibit 39.8*, Fibroblast inh 93.9 and HUVEC prolif 384 78.6.
Screening Cc1cc(NC(=O)CSc2nc3ccccc3c(=O)n2-c2ccccc2)no1 returned HCT116 PTEN-null 91.2 and bCat KO growth 98.6.
O=C(c1ccc2snnc2c1)N1CCCCC1 was read as HCT116 PTEN-null 104.9, H69AR inhibit 99.6, Fibroblast inh 104.3, bCat KO growth 100.2 and HUVEC prolif 384 92.8.
Screening Cc1cnc(NC(=O)c2ccc(-c3nc4ccccc4s3)o2)s1 returned HCT116 PTEN-null 90.1, H69AR inhibit 28.3*, Fibroblast inh 102.8, bCat KO growth 99.1 and HUVEC prolif 384 91.3.
CCCc1nc2c(C)cc(C)cc2c(N)c1CC was read as HCT116 PTEN-null 40.4 and bCat KO growth 36.9.
CC(C)(C)c1ccc(C(=O)NCCCN2CCN(CCCNC(=O)c3ccc(C(C)(C)C)cc3)CC2)cc1 was read as HCT116 PTEN-null 1.8* and bCat KO growth 1.3*.
`CCCCC(=O)Nc1ccc(C(=O)Nc2ccc(S(=O)(=O)N3CCCC3)cc2)cc1` gave HCT116 PTEN-null 93.8, H69AR inhibit 62.8, Fibroblast inh 41.9*, bCat KO growth 89.2 and HUVEC prolif 384 93.4.
For Cc1ccc(C2=[N+]([O-])C(C)(C)N(O)C2(C)C)cc1 the results were HCT116 PTEN-null 90.6 and bCat KO growth 87.8.
Cc1cc(NC(=O)c2cc3nc4c(c(C(F)(F)F)n3n2)CCc2ccccc2-4)no1 was read as H69AR inhibit 29.0*, Fibroblast inh 103.1 and HUVEC prolif 384 102.0.
COC(=O)C(C)Sc1nc2c([nH]c3ccccc32)c(=O)n1C (stereo not drawn) was read as HCT116 PTEN-null 39.0, H69AR inhibit 38.8*, Fibroblast inh 99.3, bCat KO growth 46.4 and HUVEC prolif 384 82.0.
Screening CCc1c(C)sc(NC(=O)OC)c1C(=O)N1CCCCC1 returned HCT116 PTEN-null 98.8, H69AR inhibit 101.6, Fibroblast inh 95.3, bCat KO growth 92.3 and HUVEC prolif 384 88.8.
`Cc1cc(C(=O)N2CCN(c3ccccc3)CC2)c(C)o1` gave HCT116 PTEN-null 81.1, H69AR inhibit 82.6, Fibroblast inh 107.8, bCat KO growth 99.0 and HUVEC prolif 384 99.1.
